Reference: ChEMBL document CHEMBL1140337, “Synthesis and structure-activity relationships of a new series of retinoid-related biphenyl-4-ylacrylic acids endowed with antiproliferative and proapoptotic activity” (J Med Chem, 2005)

Tests used:
IGROV-1 [1] = test: Concentration of compound required for inhibition of (IGROV-1) human ovarian carcinoma cell growth by 50%; assay type: functional, cell-based
Summary of the method: (§1)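 Ovarian carcinoma cells in log-phase growth seeded in duplicate; drug added 24 h after seeding, cells harvested after 72 h of exposure and counted with a cell counter. IC50 = concentration giving 50% fewer cells than untreated control. Where SD is reported, mean of three independent experiments.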

[2] = Concentration of compound required for inhibition of (IGROV-1/Pt1) human cisplatin resistant ovarian carcinoma cell growth by 50%; assay type: functional; summary of the method: as §1
IGROV-1 [3] = test: Percent level of apoptosis induced by 72 hr of exposure with IC80 in (IGROV-1) human ovarian carcinoma cells; assay type: functional
NB-4 = test: Concentration of compound required for inhibition of (NB4) human promyelocytic leukemia cell growth by 50%; assay type: functional, cell-based
Summary of the method: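 Leukemia cells exposed to drug for 24 h; growth inhibition assessed by cell counting at 72 h. IC50 = concentration reducing cell number 50% versus untreated control. Where SD is given, mean of three independent experiments.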

[4] = Effective concentration against retinoic acid receptor gamma in COS-7 cells co-expressing DR5-tk-CAT reporter; assay type: cell-based
Summary of the method: (§2)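 COS-7 cells transfected with the relevant RAR isoform (alpha, beta or gamma) plus a DR5-tk-CAT reporter. 24 h post-transfection, cells treated 24 h with increasing compound concentrations. CAT activity measured in cell extracts, normalized to a beta-galactosidase transfection control.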

[5] = biological target: T1, Retinoic acid receptor beta (Homo sapiens, UniProt P10826); test: Effective concentration against retinoic acid receptor beta in COS-7 cells co-expressing DR5-tk-CAT reporter; assay type: cell-based; summary of the method: as §2
T1 sequence (P10826 whole entry): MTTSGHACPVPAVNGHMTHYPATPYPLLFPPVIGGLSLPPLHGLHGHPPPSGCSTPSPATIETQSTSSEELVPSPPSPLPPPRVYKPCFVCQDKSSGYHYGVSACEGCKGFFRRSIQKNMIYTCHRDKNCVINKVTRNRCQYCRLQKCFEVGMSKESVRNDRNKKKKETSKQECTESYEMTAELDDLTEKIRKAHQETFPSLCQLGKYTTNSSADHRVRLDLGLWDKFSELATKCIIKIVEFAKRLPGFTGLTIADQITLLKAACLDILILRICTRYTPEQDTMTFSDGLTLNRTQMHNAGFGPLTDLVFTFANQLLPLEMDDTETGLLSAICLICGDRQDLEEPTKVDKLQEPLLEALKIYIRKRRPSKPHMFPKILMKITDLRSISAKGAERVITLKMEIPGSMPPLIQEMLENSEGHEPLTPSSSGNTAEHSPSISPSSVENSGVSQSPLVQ

[6] = Percent level of apoptosis induced by 72 hr of exposure with IC80 in (IGROV-1/Pt1) human cisplatin resistant ovarian carcinoma cells; assay type: functional
[7] = Effective concentration against retinoic acid receptor alpha in COS-7 cells co-expressing DR5-tk-CAT reporter; assay type: cell-based; summary of the method: as §2
[8] = Effective concentration against retinoic acid receptor alpha in COS-7 cells co-expressing DR5-tk-CAT reporter; value range (5.6-59.1); assay type: cell-based; summary of the method: as §2
[9] = biological target: T1, Retinoic acid receptor beta; test: Effective concentration against retinoic acid receptor beta in COS-7 cells co-expressing DR5-tk-CAT reporter; value range (7.5-41.1); assay type: cell-based; summary of the method: as §2
[10] = Effective concentration against retinoic acid receptor gamma in COS-7 cells co-expressing DR5-tk-CAT reporter; value range (0.6-1.5); assay type: cell-based; summary of the method: as §2
[11] = Effective concentration against retinoic acid receptor gamma in COS-7 cells co-expressing DR5-tk-CAT reporter; value range (0.1-0.5); assay type: cell-based; summary of the method: as §2
[12] = Effective concentration against retinoic acid receptor alpha in COS-7 cells co-expressing DR5-tk-CAT reporter; value range (4.6-8.9); assay type: cell-based; summary of the method: as §2
[13] = biological target: T1, Retinoic acid receptor beta; test: Effective concentration against retinoic acid receptor beta in COS-7 cells co-expressing DR5-tk-CAT reporter; value range (3.9-7.2); assay type: cell-based; summary of the method: as §2
[14] = biological target: T1, Retinoic acid receptor beta; test: Effective concentration against retinoic acid receptor beta in COS-7 cells co-expressing DR5-tk-CAT reporter; value range (6.1-9.8); assay type: cell-based; summary of the method: as §2
[15] = Effective concentration against retinoic acid receptor alpha in COS-7 cells co-expressing DR5-tk-CAT reporter; value range (13.9-29.7); assay type: cell-based; summary of the method: as §2
[16] = Effective concentration against retinoic acid receptor gamma in COS-7 cells co-expressing DR5-tk-CAT reporter; value range (0.8-2.4); assay type: cell-based; summary of the method: as §2
[17] = biological target: T1, Retinoic acid receptor beta; test: Effective concentration against retinoic acid receptor beta in COS-7 cells co-expressing DR5-tk-CAT reporter; value range (0.1-0.3); assay type: cell-based
[18] = Effective concentration against retinoic acid receptor gamma in COS-7 cells co-expressing DR5-tk-CAT reporter; value range (0.1-0.3); assay type: cell-based; summary of the method: as §2
[19] = Effective concentration against retinoic acid receptor alpha in COS-7 cells co-expressing DR5-tk-CAT reporter; value range (0.1-0.4); assay type: cell-based; summary of the method: as §2

| SMILES | IC50 (IGROV-1 [1]) | IC50 [2] | Apoptosis (IGROV-1 [3]) | IC50 (NB-4) | further results |
| --- | --- | --- | --- | --- | --- |
| O=C(O)/C=C/c1ccc(-c2ccc(O)c(C34CC5CC(CC(C5)C3)C4)c2)c(Cl)c1 | 0.58 µM | 0.73 µM | 74% | 0.2 µM | – |
| COC(=O)/C=C/c1ccc(-c2ccc(O)c(C34CC5CC(CC(C5)C3)C4)c2)cc1 | 0.61 µM | 3.5 µM | – | 18.2 µM | – |
| O=C(O)/C=C/c1ccc2c(ccc3cc(O)c(C45CC6CC(CC(C6)C4)C5)cc32)c1 | 2.2 µM | 2.1 µM | – | 1.5 µM | – |
| O=P(O)(O)/C=C/c1ccc(-c2ccc(O)c(C34CC5CC(CC(C5)C3)C4)c2)cc1 | > 20 µM | > 20 µM | – | > 200 µM | – |
| C/C(=C\c1ccc(-c2ccc(O)c(C34CC5CC(CC(C5)C3)C4)c2)cc1)C(=O)O | 7.19 µM | 10 µM | – | 2.3 µM | – |
| O=C(O)/C=C/c1ccc(-c2ccc(O)cc2)cc1 | 89 µM | 156 µM | 3% | 78.7 µM | EC50 [4]: > 100 µM; EC50 [5]: > 100 µM; Apoptosis [6]: 1%; EC50 [7]: > 100 µM |
| CC(C)(C)c1cc(-c2ccc(/C=C/C(=O)O)cc2)ccc1O | 30 µM | 30 µM | – | 42.3 µM | – |
| Nc1ccccc1NC(=O)/C=C/c1ccc(-c2ccc(O)c(C34CC5CC(CC(C5)C3)C4)c2)cc1 | 2.1 µM | 2 µM | 8% | 1.8 µM | EC50 [8]: 18.2 µM; EC50 [9]: 17.6 µM; EC50 [10]: 0.9 µM |
| O=C(O)C#Cc1ccc(-c2ccc(O)c(C34CC5CC(CC(C5)C3)C4)c2)cc1 | 1.15 µM | 1.52 µM | 52% | 1.2 µM | – |
| O=C(O)/C=C/c1ccc(-c2ccc(O)c(CC3CCCCC3)c2)cc1 | 2.58 µM | 2.3 µM | 25% | 2.2 µM | EC50 [11]: 0.2 µM; EC50 [12]: 6.4 µM; Apoptosis [6]: 9%; EC50 [13]: 5.3 µM |
| CC1(c2cc(-c3ccc(/C=C/C(=O)O)cc3)ccc2O)CCCCCCCCCCC1 | 3.57 µM | – | – | – | – |
| O=C(O)c1ccc(-c2ccc(O)c(C34CC5CC(CC(C5)C3)C4)c2)cc1 | > 3 µM | > 3 µM | – | 35.2 µM | – |
| O=C(/C=C/c1ccc(-c2ccc(O)c(C34CC5CC(CC(C5)C3)C4)c2)cc1)Nc1ccc(O)cc1 | 6.6 µM | 10.5 µM | 2% | 2 µM | EC50 [14]: 7.7 µM; EC50 [15]: 20.3 µM; EC50 [16]: 1.4 µM |
| O=C(O)/C=C/c1ccc(-c2ccc(O)c(-c3ccccc3)c2)cc1 | 19 µM | 12.5 µM | 7% | 45.3 µM | EC50 [4]: > 100 µM; EC50 [5]: > 100 µM; Apoptosis [6]: 1%; EC50 [7]: > 100 µM |
| CCOP(=O)(/C=C/c1ccc(-c2ccc(O)c(C34CC5CC(CC(C5)C3)C4)c2)cc1)OCC | 19.7 µM | > 20 µM | – | 1.7 µM | – |
| O=C(O)/C=C/c1ccc(-c2ccc(O)c(Cl)c2)cc1 | 26 µM | – | – | – | – |
| OC/C=C/c1ccc(-c2ccc(O)c(C34CC5CC(CC(C5)C3)C4)c2)cc1 | 10.8 µM | 10.6 µM | – | 9.1 µM | – |
| O=C(O)/C(F)=C/c1ccc(-c2ccc(O)c(C34CC5CC(CC(C5)C3)C4)c2)cc1 | 0.37 µM | 0.63 µM | – | 0.081 µM | – |
| O=Cc1cc(/C=C/C(=O)O)ccc1-c1ccc(O)c(C23CC4CC(CC(C4)C2)C3)c1 | 1.28 µM | 2.63 µM | 44% | 1.05 µM | – |
| O=C(O)C1CC1c1ccc(-c2ccc(O)c(C34CC5CC(CC(C5)C3)C4)c2)cc1 (stereo not given) | > 20 µM | > 20 µM | – | 39.4 µM | – |
| C/C(=C\C(=O)O)c1ccc(-c2ccc(O)c(C34CC5CC(CC(C5)C3)C4)c2)cc1 | 9.97 µM | 16.6 µM | 26% | 6.7 µM | – |
| Cc1cc(O)c(C23CC4CC(CC(C4)C2)C3)cc1-c1ccc(/C=C/C(=O)O)cc1 | 1.14 µM | 2.92 µM | – | 1.7 µM | – |
| O=C(O)/C(F)=C\c1ccc(-c2ccc(O)c(C34CC5CC(CC(C5)C3)C4)c2)cc1 | > 3 µM | > 3 µM | – | 22.4 µM | – |
| O=C(O)/C=C/c1ccc(-c2cc(O)cc(C34CC5CC(CC(C5)C3)C4)c2)cc1 | 1.31 µM | – | – | 1.2 µM | – |
| N#C/C=C/c1ccc(-c2ccc(O)c(C34CC5CC(CC(C5)C3)C4)c2)cc1 | 8.3 µM | 12.7 µM | 2% | 14.3 µM | – |
| O=C(O)/C=C/c1ccc(-c2ccc(C34CC5CC(CC(C5)C3)C4)c(O)c2)cc1 | 6.13 µM | – | 23% | > 10 µM | – |
| O=C(O)/C=C/c1ccc(-c2ccc(O)c(C34CC5CC(CC(C5)C3)C4)c2)cc1F | 0.2 µM | 0.43 µM | 47% | 0.17 µM | – |
| O=C(O)CCc1ccc(-c2ccc(O)c(C34CC5CC(CC(C5)C3)C4)c2)cc1 | 48.4 µM | 44.5 µM | 26% | 63.6 µM | – |
| O=C(O)/C=C/c1ccc(-c2ccc(O)c(C34CC5CC(CC(C5)C3)C4)c2)cc1 [ADAROTENE] | – | 0.4 µM | 65% | 0.082 µM | EC50 [17]: 0.2 µM; EC50 [18]: 0.1 µM; EC50 [19]: 0.2 µM; Apoptosis [6]: 30% |
| O=C(O)c1ccc2cc(-c3ccc(O)c(C45CC6CC(CC(C6)C4)C5)c3)ccc2c1 [O-DEMETHYLATED ADAPALENE] | – | 0.62 µM | 38% | 0.4 µM | Apoptosis [6]: 25% |
